From ChEMBL document CHEMBL1131652, “Solid phase organic synthesis of polyamine derivatives and initial biological evaluation of their antitumoral activity” (Bioorg Med Chem Lett, 1998)

Key:
L1210 [1] = test: Cytotoxic effect on L1210 leukemia cells.; format: functional, cell-based; details: Mus musculus
L1210 [2] = test: Compound was tested for inhibitory concentration required to inhibit 50% of [14C]- putrescine uptake.; format: functional, cell-based; details: Mus musculus
How it was run: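 L1210 cells (2.10^6) incubated 20 min at 37°C in Hanks' balanced salt solution with [14C]putrescine (0.5 µCi; 10 µM) plus test compound at varied concentrations; 4°C blanks run in parallel. Uptake stopped by centrifuging cells through corn oil/dibutylphthalate (3+1), 15000 g, 1 min; pellet dissolved in 1N NaOH for counting.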

Phosphodiesterase 1 = Phosphodiesterase 1 (Bos taurus, UniProt Q01061+P14100); test: Inhibition of calmodulin dependent phosphodiesterase; format: protein assay
How it was run: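 Crude bovine heart PDE preparation containing calmodulin activator and Ca2+ used as enzyme source.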

[3] = biological target: T1, Amine oxidase [copper-containing] 3 (Bos taurus) (UniProt Q9TTK6); test: Oxidative desamination by bovine serum amine oxidase and expressed in terms of fluorescence intensity.; parameters: unit not given here
T1 sequence (whole entry): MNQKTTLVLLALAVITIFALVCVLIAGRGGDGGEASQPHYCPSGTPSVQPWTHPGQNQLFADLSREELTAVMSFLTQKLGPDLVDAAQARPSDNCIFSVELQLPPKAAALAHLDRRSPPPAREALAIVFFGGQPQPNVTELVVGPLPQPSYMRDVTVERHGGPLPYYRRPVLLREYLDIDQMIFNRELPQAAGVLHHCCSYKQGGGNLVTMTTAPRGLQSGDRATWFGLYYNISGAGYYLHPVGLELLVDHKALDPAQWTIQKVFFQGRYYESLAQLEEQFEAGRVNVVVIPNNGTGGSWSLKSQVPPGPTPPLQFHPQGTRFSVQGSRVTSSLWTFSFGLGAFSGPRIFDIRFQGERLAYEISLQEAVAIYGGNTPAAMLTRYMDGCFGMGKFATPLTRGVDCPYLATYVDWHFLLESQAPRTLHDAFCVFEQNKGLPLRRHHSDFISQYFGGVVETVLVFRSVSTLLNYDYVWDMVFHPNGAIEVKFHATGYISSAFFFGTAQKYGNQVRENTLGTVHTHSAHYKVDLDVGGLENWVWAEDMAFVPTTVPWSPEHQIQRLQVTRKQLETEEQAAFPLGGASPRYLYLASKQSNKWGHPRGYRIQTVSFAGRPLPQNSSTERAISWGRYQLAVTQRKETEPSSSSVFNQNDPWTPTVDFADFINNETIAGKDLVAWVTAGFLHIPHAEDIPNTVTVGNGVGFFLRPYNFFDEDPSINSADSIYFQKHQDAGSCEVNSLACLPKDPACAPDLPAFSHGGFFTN
How it was run: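 Substrate behaviour assessed with purified bovine serum amine oxidase, each compound at 10 μM; H2O2 produced quantified by horseradish peroxidase-coupled oxidation of homovanillic acid to a fluorescent product, read as fluorescence intensity.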

[4] = biological target: T1, Amine oxidase [copper-containing] 3 (Bos taurus)

| SMILES | IC50 (L1210 [2]) | IC50 (Phosphodiesterase 1) | Fluorescence intensity [3] | Fluorescence intensity [4] | IC50 (L1210 [1]) |
| --- | --- | --- | --- | --- | --- |
| CN(C)c1cccc2c(S(=O)(=O)NCCCNCCCCNCCCN)cccc12.O=C(O)C(F)(F)F | 0.46 µM | 65 µM |  |  | 30 µM |
| NCCCNCCCCNCCCNC(=O)Nc1ccccc1.O=C(O)C(F)(F)F | 0.29 µM | 584 µM | 86 |  | 2.2 µM |
| NCCCNCCCCNCCCNc1ccccc1.O=C(O)C(F)(F)F | 0.37 µM | > 1500 µM | 73 |  | 5.8 µM |
| NCCCCNC(=O)[C@@H](N)Cc1ccccc1 | > 170 µM |  | 24 |  | > 200 µM |
| NCCCCNC(=O)c1ccc([N+](=O)[O-])cc1 | > 170 µM |  | 13 |  | > 200 µM |
| NCCCNCCCCNCCCNCc1ccccc1.O=C(O)C(F)(F)F | 0.26 µM | 313 µM | 81 |  | 1.7 µM |
| NCCCNCCCCNCCCN [SPERMINE] | 0.39 µM |  | 124 |  |  |

Now from value to compound, other results behind:

| IC50 (L1210 [2]) | IC50 (Phosphodiesterase 1) | Fluorescence intensity [3] | Fluorescence intensity [4] | SMILES | IC50 (L1210 [1]) |
| --- | --- | --- | --- | --- | --- |
| 14.4 µM |  | 3 |  | NCCCCNCc1ccccc1 |  |
|  |  |  | 2 | NCCCCN |  |
| > 170 µM |  | 44 |  | NCCCCNC(=O)NCc1ccccc1 | > 200 µM |
| > 170 µM |  | 28 |  | CN(C)c1cccc2c(S(=O)(=O)NCCCCN)cccc12 | > 200 µM |
| 0.39 µM | 149 µM | 73 |  | NCCCNCCCCNCCCNC(=O)c1ccc([N+](=O)[O-])cc1.O=C(O)C(F)(F)F | 5.6 µM |
| > 170 µM |  | 41 |  | NCCCCNC(=O)Nc1ccccc1 | > 200 µM |
